A value given as a limit tells only on which side of the number the result lay.

The target of the first assay is T1, Solute carrier family 12 member 5 (Rattus norvegicus, UniProt Q63633).
T1 sequence (Q63633 whole entry): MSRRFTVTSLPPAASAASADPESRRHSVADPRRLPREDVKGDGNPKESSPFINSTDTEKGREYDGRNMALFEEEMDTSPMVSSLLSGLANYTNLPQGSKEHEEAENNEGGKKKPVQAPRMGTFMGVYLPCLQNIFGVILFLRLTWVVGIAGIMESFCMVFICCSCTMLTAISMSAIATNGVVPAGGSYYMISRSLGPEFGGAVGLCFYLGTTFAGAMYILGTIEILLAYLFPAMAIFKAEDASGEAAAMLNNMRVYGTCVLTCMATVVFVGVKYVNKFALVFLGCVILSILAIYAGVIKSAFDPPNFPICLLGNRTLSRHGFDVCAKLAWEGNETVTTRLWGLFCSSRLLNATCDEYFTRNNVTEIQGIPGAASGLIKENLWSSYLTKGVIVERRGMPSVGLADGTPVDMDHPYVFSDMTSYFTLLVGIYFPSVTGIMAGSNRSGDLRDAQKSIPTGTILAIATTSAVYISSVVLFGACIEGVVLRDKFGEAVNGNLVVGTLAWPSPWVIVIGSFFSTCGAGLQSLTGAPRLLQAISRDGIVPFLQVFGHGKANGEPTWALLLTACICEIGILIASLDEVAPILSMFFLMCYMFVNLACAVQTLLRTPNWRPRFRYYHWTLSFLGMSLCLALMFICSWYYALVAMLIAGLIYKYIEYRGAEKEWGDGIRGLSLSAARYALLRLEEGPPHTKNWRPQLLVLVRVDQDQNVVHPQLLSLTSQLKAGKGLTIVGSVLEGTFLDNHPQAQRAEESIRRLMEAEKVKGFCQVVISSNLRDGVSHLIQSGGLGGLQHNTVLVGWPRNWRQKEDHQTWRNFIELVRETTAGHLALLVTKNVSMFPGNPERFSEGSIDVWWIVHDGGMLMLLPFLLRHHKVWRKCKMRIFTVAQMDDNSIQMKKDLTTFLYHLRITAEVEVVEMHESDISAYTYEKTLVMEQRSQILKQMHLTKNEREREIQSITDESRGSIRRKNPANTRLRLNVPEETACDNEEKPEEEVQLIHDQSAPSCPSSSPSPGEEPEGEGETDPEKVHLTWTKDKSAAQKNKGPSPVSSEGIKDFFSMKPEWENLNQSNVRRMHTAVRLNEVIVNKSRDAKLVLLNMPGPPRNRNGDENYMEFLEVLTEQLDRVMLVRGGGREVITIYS
The experiment in a line: Antagonist activity of rat KCC2 transporter expressed in human SK-Hep cells assessed as inhibition of N-ethylmaleimide-mediated Rb+ influx after 10 mins by atomic absorption spectroscopy. The assay is classed as functional, cell-based. The procedure, abridged: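 Rat KCC2 stably expressed in a selected clone. The co-transporter is activated with N-ethylmaleimide in the presence of the test compound, and Rb+ influx is started by adding 5 mM RbCl to the extracellular medium. Influx is stopped after 10 min by repeated washes. Intracellular Rb+ is measured by atomic absorption spectroscopy, and IC50 is reported.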
What is called IC50 is the concentration that inhibits the measured activity by half. `CC(=O)N1CCCC1(Cc1ccccc1)C(=O)OCc1ccc(Cl)cc1` (stereo not drawn): the IC50 was 1.3 µM. On the same count and under the same terms, with `CC(=O)N1CCCC1(Cc1ccccc1)C(=O)OCc1ccccc1` (single isomer, unassigned; (+)) the figure was 0.32 µM; with `CC(=O)N1CCCC1(Cc1ccccc1)C(=O)OCc1ccc(C(F)(F)F)cc1` (stereo not drawn), 5 µM. On the same count and under the same terms, with `CC(=O)N1CCCC1(Cc1ccccc1)C(=O)NCc1ccccc1` (stereo not drawn) the figure was 100 µM; with `CC(=O)N1CCCC1(Cc1cccc(C(F)(F)F)c1)C(=O)OCc1ccccc1` (stereo not drawn), 0.08 µM; with `CC(=O)N1CCCC1(Cc1ccccc1)C(=O)OCC1CCCCC1` (stereo not drawn), 63 µM. As to `COc1ccc(CC2(C(=O)OCc3ccccc3)CCCN2C(C)=O)cc1C(F)(F)F` (stereo not drawn), the IC50 turned out to be 0.05 µM. Take `CC(=O)N1CCCC1(Cc1ccccc1)C(=O)OCCc1ccccc1` (stereo not drawn): the 50% inhibitory concentration (IC50) is 10 µM. In the case of `COC(=O)C1(Cc2ccccc2)CCCN1C(C)=O` (stereo not drawn), the IC50 is more than 100 µM. In the case of `CC(=O)N1CCCC1(Cc1cccc(C#N)c1)C(=O)OCc1ccccc1` (stereo not drawn), the IC50 was 0.32 µM.

As to `CCC(=O)N1CCCC1(Cc1ccccc1)C(=O)OCc1ccccc1` (stereo not drawn), the IC50 was 1.2 µM. Still for that read-out and setting: with `O=C(C1CC1)N1CCCC1(Cc1ccccc1)C(=O)OCc1ccccc1` (stereo not drawn) the figure was 0.32 µM.

Test system in the next assay: not listed separately
The experiment in a line: Antagonist activity to dog NKCC1 transporter expressed in MDCK cells assessed as inhibition of Cl- free medium-stimulated Rb+ influx at 100 uM after 45 mins by atomic absorption spectroscopy. The assay is classed as functional, Canis lupus familiaris. The procedure, abridged: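 MDCK cells express endogenous canine NKCC1. NKCC1 is activated by incubating the cells for 2 h in Cl−-free medium. Rb+ influx is then stimulated for 45 min by adding 20 mM RbCl to the extracellular solution. Intracellular Rb+ is quantified by atomic absorption spectroscopy, and results are given as percent inhibition.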
Turning to `CC(=O)N1CCCC1(Cc1ccccc1)C(=O)OCc1ccccc1` (single isomer, unassigned; (+)), the “inhibition (INH)” value came to 14%.

These data come from ChEMBL document CHEMBL1156993, “Benzyl prolinate derivatives as novel selective KCC2 blockers” (Bioorg Med Chem Lett, 2010).
